Source: ChEMBL document CHEMBL4610127, “Novel Autotaxin Inhibitor for the Treatment of Idiopathic Pulmonary Fibrosis: A Clinical Candidate Discovered Using DNA-Encoded Chemistry” (J Med Chem, 2020)
pIC50: −log10 of the molar value. In brackets after ≈: the same amount, converted by molar mass. Activity calls are given as the source filed them. The rule behind the calls is not given here.

Key:
[1] = Oral bioavailability in dog at 1 mg/kg; assay type: ADME, organism-based, Canis lupus familiaris; conditions: in vivo
[2] = target: T1, Lysophosphatidic acid receptor 3 (Homo sapiens, UniProt Q9UBY5); assay: Inhibition of LPAR3 (unknown origin)
T1 sequence (Q9UBY5 whole entry): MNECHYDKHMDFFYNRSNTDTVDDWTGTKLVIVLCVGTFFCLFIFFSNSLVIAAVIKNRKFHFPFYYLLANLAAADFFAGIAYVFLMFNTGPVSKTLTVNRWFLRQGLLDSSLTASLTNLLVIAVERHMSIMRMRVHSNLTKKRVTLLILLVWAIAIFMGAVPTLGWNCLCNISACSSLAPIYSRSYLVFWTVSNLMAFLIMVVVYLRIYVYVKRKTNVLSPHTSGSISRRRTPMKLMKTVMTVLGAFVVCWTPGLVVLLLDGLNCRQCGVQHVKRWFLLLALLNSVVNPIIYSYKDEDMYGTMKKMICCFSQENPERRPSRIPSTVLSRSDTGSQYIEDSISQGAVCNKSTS

Cytochrome P450 1A2 = target: T2, Cytochrome P450 1A2 (Homo sapiens, UniProt P05177); assay: Inhibition of CYP1A2 (unknown origin); assay type: ADME
T2 sequence (P05177 whole entry): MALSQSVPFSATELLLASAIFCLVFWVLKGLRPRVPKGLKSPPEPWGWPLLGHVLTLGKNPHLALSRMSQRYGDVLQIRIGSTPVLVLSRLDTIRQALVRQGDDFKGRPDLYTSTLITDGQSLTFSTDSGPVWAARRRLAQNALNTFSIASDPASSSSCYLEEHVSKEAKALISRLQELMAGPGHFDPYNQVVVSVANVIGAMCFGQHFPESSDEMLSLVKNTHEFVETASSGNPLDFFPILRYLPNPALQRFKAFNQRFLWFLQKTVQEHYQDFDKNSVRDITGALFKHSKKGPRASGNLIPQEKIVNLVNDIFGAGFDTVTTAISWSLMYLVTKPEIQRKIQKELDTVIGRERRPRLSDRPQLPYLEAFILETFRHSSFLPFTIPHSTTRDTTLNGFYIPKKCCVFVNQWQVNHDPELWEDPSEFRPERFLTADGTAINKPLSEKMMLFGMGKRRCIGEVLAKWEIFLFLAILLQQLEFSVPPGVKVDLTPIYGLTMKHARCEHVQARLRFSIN

[3] = Clearance in mouse at 1 mg/kg, iv; assay type: ADME, organism-based; conditions: in vivo
[4] = Cmax in mouse at 10 mg/kg, po; assay type: ADME, organism-based; design: dose 10 mg/kg, route oral; conditions: in vivo
Mus musculus [5] = assay: Anti-fibrotic activity in C57BL/6 mouse model of bleomycin-induced lung fibrosis assessed as reduction in lung fibrosis levels at 30 to 300 mg/kg, po BID for 21 days dosed 7 days after bleomycin treatment by trichrome staining based assay; assay type: functional, organism-based
In short: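 Therapeutic mode: oral BID dosing (30, 100, 300 mg/kg) began seven days after bleomycin. Mice killed 21 days after bleomycin; fibrosis quantitated by trichrome staining of lung tissue in a separate group from the hydroxyproline group. GLPG1690 at 30 and 100 mg/kg BID as control.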

Rattus norvegicus = assay: Inhibition of LPA (20:4) production in rat at 0.1 to 30 mg/kg, po measured after 4 hrs by LC-MS/MS analysis; assay type: functional, organism-based
In short: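 Rats dosed orally across a dose range. LPA 20:4 and compound levels measured by LC-MS/MS in blood at 4 h post-dose. LPA 20:4 chosen because it is more abundant in rats. Average percent inhibition of LPA plotted against plasma compound level to derive IC50.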

Mus musculus [6] = assay: Anti-fibrotic activity in C57BL/6 mouse model of bleomycin-induced lung fibrosis assessed as reduction in hydroxyproline levels at 100 to 300 mg/kg, po BID for 21 days dosed 7 days after bleomycin treatment; assay type: functional, organism-based
In short: (§1)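 Mice given oral BID doses (30, 100 or 300 mg/kg) starting seven days after bleomycin. Killed 21 days after bleomycin; lung fibrosis scored by hydroxyproline in one group. GLPG1690 at 30 and 100 mg/kg BID as control. Medians and p-values against bleomycin + vehicle.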

[7] = target: Lysophosphatidic acid receptor 2 (Homo sapiens, UniProt Q9HBW0); assay: Inhibition of LPAR2 (unknown origin)
Chain of Lysophosphatidic acid receptor 2 (Q9HBW0 whole entry): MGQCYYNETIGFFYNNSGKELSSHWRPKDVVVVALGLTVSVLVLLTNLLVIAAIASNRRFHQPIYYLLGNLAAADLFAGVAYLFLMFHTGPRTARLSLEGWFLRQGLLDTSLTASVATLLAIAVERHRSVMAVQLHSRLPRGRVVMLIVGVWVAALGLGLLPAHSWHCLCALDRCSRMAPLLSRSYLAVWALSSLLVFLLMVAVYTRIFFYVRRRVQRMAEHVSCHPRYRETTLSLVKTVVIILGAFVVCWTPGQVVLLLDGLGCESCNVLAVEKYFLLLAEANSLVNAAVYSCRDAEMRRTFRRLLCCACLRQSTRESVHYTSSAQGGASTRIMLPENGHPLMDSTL

[8] = Volume of distribution at steady state in mouse at 1 mg/kg, iv; assay type: ADME, organism-based; conditions: in vivo, read-out: Vdss
[9] = Clearance in rat at 1 mg/kg, iv; assay type: ADME, organism-based; conditions: in vivo
[10] = Half life in mouse at 10 mg/kg, po; assay type: ADME, organism-based; conditions: in vivo
[11] = Thermodynamic solubility in pH 7.4 buffer; assay type: physicochemical; conditions: read-out: Therm_solubility
[12] = Protein binding in rat plasma; assay type: ADME, cell-free; conditions: read-out: PPB (converted)
Autotaxin [13] = target: T3, Autotaxin (Homo sapiens, UniProt Q13822); assay: Inhibition of C-terminal FLAG-tagged human autotaxin expressed in Freestyle 293 cells assessed as reduction in choline release from LPC 16:0 pre-incubated for 10 mins before LPC addition and measured after 1 hr by choline oxidase/HRP coupled assay; assay type: cell-based
[14] = Half life in mouse at 1 mg/kg, iv; assay type: ADME, organism-based; conditions: in vivo
[15] = Clearance in dog at 1 mg/kg, iv; assay type: ADME, organism-based, Canis lupus familiaris; conditions: in vivo
Mus musculus [16] = assay: Anti-fibrotic activity in C57BL/6 mouse model of bleomycin-induced lung fibrosis assessed as reduction in hydroxyproline levels at 30 to 300 mg/kg, po BID dosed until day 21 starting one day prior to bleomycin treatment; assay type: functional; conditions: C57BL/6, po, read-out: MED
In short: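 Mice given oral BID doses (30, 100 or 300 mg/kg) starting one day before bleomycin. Killed 21 days after bleomycin; lung fibrosis scored by hydroxyproline in one group. GLPG1690 at 30 and 100 mg/kg BID as control. Hydroxyproline plotted per mouse; medians and p-values against bleomycin + vehicle.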

[17] = AUClast in dog at 1 mg/kg, po; assay type: ADME, organism-based, Canis lupus familiaris; design: dose 1 mg/kg, time 0 - last, route oral; conditions: in vivo
Autotaxin [18] = target: T3, Autotaxin; assay: Inhibition of autotaxin in human plasma assessed as reduction in LPA (18:2) production incubated for 2 hrs LC-MS-/MS analysis; assay type: cell-free
[19] = Protein binding in human plasma; assay type: ADME, cell-free; conditions: read-out: PPB (converted)
[20] = Half life in dog at 1 mg/kg, po; assay type: ADME, organism-based, Canis lupus familiaris; conditions: in vivo
[21] = target: T4, Voltage-gated inwardly rectifying potassium channel KCNH2 (Homo sapiens, UniProt Q12809); assay: Inhibition of human ERG by GLP based assay
T4 sequence (Q12809 whole entry): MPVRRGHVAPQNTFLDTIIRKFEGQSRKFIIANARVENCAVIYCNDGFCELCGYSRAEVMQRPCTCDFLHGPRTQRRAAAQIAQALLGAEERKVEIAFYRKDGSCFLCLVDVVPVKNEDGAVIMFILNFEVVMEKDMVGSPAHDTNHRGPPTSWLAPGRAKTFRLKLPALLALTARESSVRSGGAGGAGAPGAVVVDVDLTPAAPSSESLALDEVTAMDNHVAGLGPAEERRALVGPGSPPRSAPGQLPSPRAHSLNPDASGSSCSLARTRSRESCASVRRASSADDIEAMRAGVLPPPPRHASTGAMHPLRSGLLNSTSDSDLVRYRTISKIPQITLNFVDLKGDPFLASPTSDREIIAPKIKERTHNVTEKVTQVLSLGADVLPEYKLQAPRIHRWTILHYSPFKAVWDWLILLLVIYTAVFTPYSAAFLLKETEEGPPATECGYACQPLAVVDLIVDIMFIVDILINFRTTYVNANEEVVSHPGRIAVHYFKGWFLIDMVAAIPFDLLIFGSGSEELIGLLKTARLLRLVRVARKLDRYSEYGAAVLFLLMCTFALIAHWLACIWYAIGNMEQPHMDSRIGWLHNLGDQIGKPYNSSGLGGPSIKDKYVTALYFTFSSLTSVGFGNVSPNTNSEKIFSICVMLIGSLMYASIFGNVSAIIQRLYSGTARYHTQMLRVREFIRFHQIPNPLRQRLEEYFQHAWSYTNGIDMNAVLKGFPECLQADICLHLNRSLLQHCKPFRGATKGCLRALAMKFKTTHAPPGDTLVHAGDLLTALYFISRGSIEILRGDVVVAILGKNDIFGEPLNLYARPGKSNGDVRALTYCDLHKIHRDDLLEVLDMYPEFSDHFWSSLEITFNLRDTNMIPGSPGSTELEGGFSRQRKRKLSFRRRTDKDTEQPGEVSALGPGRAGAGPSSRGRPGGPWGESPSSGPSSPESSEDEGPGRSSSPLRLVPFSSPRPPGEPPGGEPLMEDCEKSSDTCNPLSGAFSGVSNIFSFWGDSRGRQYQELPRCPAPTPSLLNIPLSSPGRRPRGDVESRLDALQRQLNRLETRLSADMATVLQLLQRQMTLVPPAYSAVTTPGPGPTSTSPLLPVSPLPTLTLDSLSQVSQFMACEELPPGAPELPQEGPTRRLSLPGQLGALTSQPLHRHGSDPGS

[22] = Half life in rat at 5 mg/kg, po; assay type: ADME, organism-based; conditions: in vivo
[23] = Half life in rat liver microsomes; assay type: ADME, Microsome
Mus musculus [24] = assay: Anti-fibrotic activity in C57BL/6 mouse model of bleomycin-induced lung fibrosis assessed as reduction in hydroxyproline levels at 30 mg/kg, po BID for 21 days dosed 7 days after bleomycin treatment; assay type: functional, organism-based; in short: as §1
[25] = Half life in human liver microsomes; assay type: ADME, Microsome
Autotaxin (Mus musculus) = Autotaxin (Mus musculus) (UniProt Q9R1E6); assay: Potency index, ratio of IC50 for GLPG1690 to IC50 for test compound for inhibition of autotaxin in mouse plasma assessed as reduction in LPA (18:2) production incubated for 2 hrs LC-MS-/MS analysis; assay type: cell-free
Autotaxin [26] = target: T3, Autotaxin; assay: Potency index, ratio of IC50 for GLPG1690 to IC50 for test compound for inhibition of autotaxin in human plasma assessed as reduction in LPA (18:2) production incubated for 2 hrs LC-MS-/MS analysis; assay type: cell-free
[27] = target: T4, Voltage-gated inwardly rectifying potassium channel KCNH2; assay: Inhibition of human ERG by manual patch clamp assay

Compound `CC(C)[C@@H](NC(=O)c1cc(C(F)(F)F)ccc1F)C(=O)N1CCC2(CC1)C(=O)N(C)C(=O)N2c1ccc2[nH]ncc2c1` has a bioavailability [1] of 100%, a pIC50 [2] of less than 5.00 and a pIC50 (Cytochrome P450 1A2) of less than 4.30. The clearance [3] was 54 mL/min/kg, the Cmax [4] was 744 ng/mL and the Activity (Mus musculus [5]) was “Dose-dependent effect”. For the same compound, the pIC50 (Rattus norvegicus) was 8.19, the inhibition (Rattus norvegicus) was “Dose-dependent effect” and the Activity (Mus musculus [6]) was “Active”. It also gave a pIC50 [7] of less than 5.00, a Vd [8] of 1.38 L/kg and a clearance [9] of 36 mL/min/kg. For the same compound, the half-life [10] was 2.5 h, the solubility thermodynamic [11] was 452 µM (≈ 266 µg/mL) and the fraction unbound [12] was 0.273. For the same compound, the pIC50 (Autotaxin [13]) was 7.26, the half-life [14] was 0.57 h and the clearance [15] was 7.96 mL/min/kg. For the same compound, the minimal effective dose (Mus musculus [16]) was 30 mg/kg, the AUC(0-t) [17] was 3080 ng·h/mL and the pIC50 (Autotaxin [18]) was 7.85. For the same compound, the fraction unbound [19] was 0.113, the half-life [20] was 4.2 h and the pIC50 [21] was less than 4.30. The half-life [22] was 1.8 h, the half-life [23] was 4.62 h and the Activity (Mus musculus [24]) was “inactive”. For the same compound, the half-life [25] was 8.88 h, the Ratio IC50 (Autotaxin (Mus musculus)) was 60 and the Ratio IC50 (Autotaxin [26]) was 20. The pIC50 [27] was less than 4.30.
